This note sets out measurements from ChEMBL document CHEMBL1127751, “Novel Asp32-replacement tetrapeptide analogues as potent and selective CCK-A agonists” (J Med Chem, 1994).

For assay [1], the target named is T1, Cholecystokinin receptor type A (Cavia porcellus, UniProt Q63931).
T1 sequence (Q63931 whole entry): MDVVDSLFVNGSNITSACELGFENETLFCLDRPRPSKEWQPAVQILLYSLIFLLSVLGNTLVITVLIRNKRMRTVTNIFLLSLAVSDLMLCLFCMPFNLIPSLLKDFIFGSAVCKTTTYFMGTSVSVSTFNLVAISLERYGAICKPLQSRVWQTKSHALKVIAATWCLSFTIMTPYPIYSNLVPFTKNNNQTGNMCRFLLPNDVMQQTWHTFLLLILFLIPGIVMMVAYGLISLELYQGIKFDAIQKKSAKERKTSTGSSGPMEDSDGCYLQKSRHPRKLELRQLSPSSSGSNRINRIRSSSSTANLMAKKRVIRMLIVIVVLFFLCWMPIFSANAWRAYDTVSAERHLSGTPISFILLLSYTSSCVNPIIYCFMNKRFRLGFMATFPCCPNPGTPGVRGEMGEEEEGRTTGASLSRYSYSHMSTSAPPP
The experiment in a line: Concentration that inhibited 50% of specific binding of [125I]Bolton-Hunter CCK-8 binding in guinea pig pancreas.

The target in assay [2] is T2, Cholecystokinin receptor type A (Cavia porcellus) (UniProt Q63931).
T2 sequence (whole entry): T1 sequence (Q63931 whole entry)
Description: Percent response in PI hydrolysis relative to maximal response elicited by CCK-8 in guinea pig at 10e-6 M.

Assay [3] concerns Cholecystokinin receptor type B (Cavia porcellus). The experiment in a line: Percent inhibition of specific [125I]Bolton-Hunter CCK-8 binding in guinea pig cortex at 10e-6 M.
For a further assay, the species on record is Rattus norvegicus. The experiment in a line: Dose required to reduce food intake by 50% in rats. The assay is classed as functional. The method, boiled down: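 Rats dosed intraperitoneally in nmol/kg, with 7–8 animals per group in each experiment. Food intake was compared with vehicle controls. The dose reducing intake by 50% was calculated from the dose–response data and reported with an interval.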

Starred links: 1 amine or outer side, 2 acyl side, 3 side chain; linkers in the order of their positions; H or OH if unused. Non-standard residues stand in square brackets, D forms with d. Residues, ends and D or L forms follow the SMILES beside them. Groups on a side chain read outwards from the residue. ξ: configuration not given here. *: point of attachment. NMeF = CN[C@@H](Cc1ccccc1)C(=O)O; ξW = NC(Cc1c[nH]c2ccccc12)C(=O)O; NH(2-Me-phenyl) = Cc1ccccc1N*; ξNMeF = CNC(Cc1ccccc1)C(=O)O; β3hP = O=C(O)C[C@@H]1CCCN1; ξF = NC(Cc1ccccc1)C(=O)O; Boc = CC(C)(C)OC(=O)*; CO = O=C([*:1])[*:2]; Sar = CNCC(=O)O

In the case of `Cc1ccccc1NC(=O)NCCCC[C@H](NC(=O)C(Cc1c[nH]c2ccccc12)NC(=O)OC(C)(C)C)C(=O)NCCC(=O)NC(Cc1ccccc1)C(N)=O` (stereo not given in full), the IC50 (usually the concentration at which inhibition is half-maximal) in assay [1] amounted to 126 nM. In assay [2], this compound yielded a PI hydrolysis of 16%.
As for `Cc1ccccc1NC(=O)NCCCC[C@H](NC(=O)C(Cc1c[nH]c2ccccc12)NC(=O)OC(C)(C)C)C(=O)NCCCCC(=O)N(C)C(Cc1ccccc1)C(N)=O` (stereo not given in full), the half-maximal inhibitory concentration (IC50) in assay [1] is 1180 nM. The inhibition (commonly how much of the control response was suppressed) in assay [3] amounted to 7%. For the same compound, in assay [2], the PI hydrolysis was 7%.
In assay [1], `Cc1ccccc1NC(=O)NCCCC[C@H](NC(=O)C(Cc1c[nH]c2ccccc12)NC(=O)OC(C)(C)C)C(=O)N(C)CCC(=O)N(C)C(Cc1ccccc1)C(N)=O` (stereo not given in full) yielded an IC50 of 7 nM. Also, the PI hydrolysis in assay [2] amounted to 36%.
`Cc1ccccc1NC(=O)NCCCC[C@H](NC(=O)[C@H](Cc1c[nH]c2ccccc12)NC(=O)OC(C)(C)C)C(=O)NCC(=O)N[C@@H](Cc1ccccc1)C(N)=O` (Boc-WK([CO-NH(2-Me-phenyl)])GF-NH2) gave an IC50 in assay [1] of 921 nM.
As to `Cc1ccccc1NC(=O)NCCCC[C@H](NC(=O)C(Cc1c[nH]c2ccccc12)NC(=O)OC(C)(C)C)C(=O)N1CCC[C@H]1CC(=O)NC(Cc1ccccc1)C(N)=O` (stereo partly drawn) (Boc-[ξW]K([CO-NH(2-Me-phenyl)])[β3hP][ξF]-NH2), in assay [1], the IC50 worked out at 239 nM. Moreover, the PI hydrolysis in assay [2] was 68%.
For the compound `Cc1ccccc1NC(=O)NCCCC[C@H](NC(=O)C(Cc1c[nH]c2ccccc12)NC(=O)OC(C)(C)C)C(=O)NCC(=O)N(C)C(Cc1ccccc1)C(N)=O` (stereo not given in full) (Boc-[ξW]K([CO-NH(2-Me-phenyl)])G[ξNMeF]-NH2), the inhibition in assay [3] is 0%. The PI hydrolysis in assay [2] came out at 28%.
Consider `Cc1ccccc1NC(=O)NCCCC[C@H](NC(=O)[C@H](Cc1c[nH]c2ccccc12)NC(=O)OC(C)(C)C)C(=O)N(C)CC(=O)N(C)[C@@H](Cc1ccccc1)C(N)=O` (Boc-WK([CO-NH(2-Me-phenyl)])[Sar][NMeF]-NH2), for which, in assay [1], the IC50 came to 84 nM.
In assay [1], `Cc1ccccc1NC(=O)NCCCC[C@H](NC(=O)C(Cc1c[nH]c2ccccc12)NC(=O)OC(C)(C)C)C(=O)NCCCCCC(=O)N(C)C(Cc1ccccc1)C(N)=O` (stereo not given in full) gave an IC50 of 1330 nM. This compound yielded a PI hydrolysis in assay [2] of 4%.
As to `Cc1ccccc1NC(=O)NCCCC[C@H](NC(=O)C(Cc1c[nH]c2ccccc12)NC(=O)OC(C)(C)C)C(=O)NCCCCCC(=O)NC(Cc1ccccc1)C(N)=O` (stereo not given in full), the IC50 in assay [1] turned out to be 1200 nM. In assay [3], the inhibition was found to be 6%. The same compound had a PI hydrolysis in assay [2] of 5%.
`Cc1ccccc1NC(=O)NCCCC[C@H](NC(=O)[C@H](Cc1c[nH]c2ccccc12)NC(=O)OC(C)(C)C)C(=O)N(C)CC(=O)N[C@@H](Cc1ccccc1)C(N)=O` (Boc-WK([CO-NH(2-Me-phenyl)])[Sar]F-NH2) showed an IC50 in assay [1] of 265 nM.
For the compound `Cc1ccccc1NC(=O)NCCCC[C@H](NC(=O)C(Cc1c[nH]c2ccccc12)NC(=O)OC(C)(C)C)C(=O)N[C@@H]1CC(=O)N([C@@H](Cc2ccccc2)C(N)=O)C1` (stereo not given in full), the ED50 (in general, the midpoint of the dose-response relation) in the assay filed under Rattus norvegicus turned out to be 0.03 µmol/kg. The half-inhibitory concentration (IC50) in assay [1] came to 16 nM. The inhibition in assay [3] came to 39%. In addition, the PI hydrolysis in assay [2] was found to be 89%.
In turn, `Cc1ccccc1NC(=O)NCCCC[C@H](NC(=O)C(Cc1c[nH]c2ccccc12)NC(=O)OC(C)(C)C)C(=O)N(C)CC(=O)NC(Cc1ccccc1)C(N)=O` (stereo not given in full) (Boc-[ξW]K([CO-NH(2-Me-phenyl)])[Sar][ξF]-NH2) yielded an inhibition in assay [3] of 5%. Besides, in assay [2], the PI hydrolysis was found to be 24%.
Take `Cc1ccccc1NC(=O)NCCCC[C@H](NC(=O)C(Cc1c[nH]c2ccccc12)NC(=O)OC(C)(C)C)C(=O)NCC(=O)NC(Cc1ccccc1)C(N)=O` (stereo not given in full) (Boc-[ξW]K([CO-NH(2-Me-phenyl)])G[ξF]-NH2): the inhibition in assay [3] came out at 14%. The compound further had a PI hydrolysis in assay [2] of 17%.
For `Cc1ccccc1NC(=O)NCCCC[C@H](NC(=O)C(Cc1c[nH]c2ccccc12)NC(=O)OC(C)(C)C)C(=O)N(C)CCCC(=O)NC(Cc1ccccc1)C(N)=O` (stereo not given in full), the IC50 in assay [1] worked out at 393 nM. In assay [3], the inhibition was 11%. For the same compound, in assay [2], the PI hydrolysis was determined as 8%.
The like results for `Cc1ccccc1NC(=O)NCCCC[C@H](NC(=O)C(Cc1c[nH]c2ccccc12)NC(=O)OC(C)(C)C)C(=O)NCCCC(=O)N(C)C(Cc1ccccc1)C(N)=O` (stereo not given in full) were, in that order, 27 nM, 11% and 67%.
`Cc1ccccc1NC(=O)NCCCC[C@H](NC(=O)[C@H](Cc1c[nH]c2ccccc12)NC(=O)OC(C)(C)C)C(=O)NCC(=O)N(C)[C@@H](Cc1ccccc1)C(N)=O` (Boc-WK([CO-NH(2-Me-phenyl)])G[NMeF]-NH2): in assay [1], the IC50 was determined as 141 nM.
`Cc1ccccc1NC(=O)NCCCC[C@H](NC(=O)C(Cc1c[nH]c2ccccc12)NC(=O)OC(C)(C)C)C(=O)NCCCCC(=O)NC(Cc1ccccc1)C(N)=O` (stereo not given in full): the IC50 in assay [1] is 1800 nM. In assay [2], this compound gave a PI hydrolysis of 2%.
`Cc1ccccc1NC(=O)NCCCC[C@H](NC(=O)C(Cc1c[nH]c2ccccc12)NC(=O)OC(C)(C)C)C(=O)NCCC(=O)N(C)C(Cc1ccccc1)C(N)=O` (stereo not given in full) returned an IC50 in assay [1] of 27 nM. Further, the inhibition in assay [3] came to 9%. The PI hydrolysis in assay [2] was found to be 47%.
Regarding `Cc1ccccc1NC(=O)NCCCC[C@H](NC(=O)C(Cc1c[nH]c2ccccc12)NC(=O)OC(C)(C)C)C(=O)N(C)CCCC(=O)N(C)C(Cc1ccccc1)C(N)=O` (stereo not given in full), the IC50 in assay [1] stood at 19 nM. For the same compound, in assay [3], the inhibition amounted to 4%. The same compound showed a PI hydrolysis in assay [2] of 64%.
For `Cc1ccccc1NC(=O)NCCCC[C@H](NC(=O)C(Cc1c[nH]c2ccccc12)NC(=O)OC(C)(C)C)C(=O)NCCCC(=O)NC(Cc1ccccc1)C(N)=O` (stereo not given in full) the same measures were 749 nM, 11% and 9%.
The like results for `Cc1ccccc1NC(=O)NCCCC[C@H](NC(=O)C(Cc1c[nH]c2ccccc12)NC(=O)OC(C)(C)C)C(=O)N1CCC[C@H]1CC(=O)N(C)C(Cc1ccccc1)C(N)=O` (stereo partly drawn) (Boc-[ξW]K([CO-NH(2-Me-phenyl)])[β3hP][ξNMeF]-NH2) were, in that order, 17 nM, 13% and 92%.
In the case of `Cc1ccccc1NC(=O)NCCCC[C@H](NC(=O)C(Cc1c[nH]c2ccccc12)NC(=O)OC(C)(C)C)C(=O)N(C)CCC(=O)NC(Cc1ccccc1)C(N)=O` (stereo not given in full), the IC50 in assay [1] amounted to 62 nM. In assay [3], this compound displayed an inhibition of 14%. The compound further came in with a PI hydrolysis in assay [2] of 61%.
`Cc1ccccc1NC(=O)NCCCC[C@H](NC(=O)C(Cc1c[nH]c2ccccc12)NC(=O)OC(C)(C)C)C(=O)N(C)CC(=O)N(C)C(Cc1ccccc1)C(N)=O` (stereo not given in full) (Boc-[ξW]K([CO-NH(2-Me-phenyl)])[Sar][ξNMeF]-NH2) displayed a PI hydrolysis in assay [2] of 33%.
`Cc1ccccc1NC(=O)NCCCC[C@H](NC(=O)C(Cc1c[nH]c2ccccc12)NC(=O)OC(C)(C)C)C(=O)N1CCC(=O)N(C(Cc2ccccc2)C(N)=O)CC1` (stereo not given in full) yielded an IC50 in assay [1] of 750 nM. For the same compound, the inhibition in assay [3] is 8%. Further, the PI hydrolysis in assay [2] came to 1%.
